In the library only some 0.55% were active in any assay of this set; here they are far more common.
p97 inhibitor = inhibitors of human p97 ATPase, primary screen, biochemical; inhibition, % at 8 µM; recombinant p97 ATPase, Kinase-Glo ATP luminescence, 3 h; Transitional endoplasmic reticulum ATPase (Homo sapiens), P55072; hit rate 0.42% among 220,000; in the data active means inhibition above about 15%;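 further: 0% = DMSO vehicle and 100% = wells lacking enzyme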
Target sequence (P55072 whole entry, looked up): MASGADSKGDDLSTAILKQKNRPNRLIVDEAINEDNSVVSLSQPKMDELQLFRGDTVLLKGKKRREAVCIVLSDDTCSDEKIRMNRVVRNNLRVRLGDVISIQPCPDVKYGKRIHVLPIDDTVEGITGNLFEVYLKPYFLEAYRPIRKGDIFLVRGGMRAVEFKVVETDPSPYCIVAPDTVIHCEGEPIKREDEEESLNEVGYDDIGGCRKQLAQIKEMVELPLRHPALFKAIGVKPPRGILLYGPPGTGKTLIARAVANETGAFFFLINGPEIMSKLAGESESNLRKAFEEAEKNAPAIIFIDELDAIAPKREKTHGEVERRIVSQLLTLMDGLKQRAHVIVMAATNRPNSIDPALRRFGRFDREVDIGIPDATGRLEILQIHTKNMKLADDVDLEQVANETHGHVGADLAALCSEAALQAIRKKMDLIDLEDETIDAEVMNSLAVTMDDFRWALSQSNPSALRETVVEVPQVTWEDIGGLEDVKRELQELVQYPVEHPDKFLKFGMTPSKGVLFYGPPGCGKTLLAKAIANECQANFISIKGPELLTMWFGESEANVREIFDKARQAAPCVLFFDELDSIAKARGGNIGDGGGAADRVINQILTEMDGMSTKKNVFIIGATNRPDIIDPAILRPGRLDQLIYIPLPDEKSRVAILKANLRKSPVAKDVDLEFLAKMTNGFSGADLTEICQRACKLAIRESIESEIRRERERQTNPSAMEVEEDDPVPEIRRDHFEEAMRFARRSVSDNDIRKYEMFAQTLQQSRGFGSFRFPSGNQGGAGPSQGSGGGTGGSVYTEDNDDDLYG
Rad51 HR inh = human RAD51 strand exchange inhibitors, primary screen, biochemical, fluorescence. hRad51 DNA strand exchange, fluorescence dequenching. DNA repair protein RAD51 homolog 1 (Homo sapiens), Q06609. inhibition, % at 10 µM. AID 1385, 2008. hit rate 0.085% among 200,000;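 active means inhibition above 40% at the single screening dose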;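 further: 0% = DMSO control wells and 100% = blanks with heterologous ssDNA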
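Material: hRad51 filaments on single-stranded DNA; Reagent: Donor/quencher-labelled 47-bp dsDNA substrate; Compound: 10 µM final, single point; Schedule: 37 °C 15-min filament assembly, 30-min compound preincubation, 15-min exchange; Technique: FRET fluorescence, excitation 485 nm, emission 520 nm; Benchmarks: control wells and blank wells on each plate.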
ABCB1 block = ABCB1 efflux pump inhibitors, primary screen, cell-based, multiplex, flow cytometry, ABCG2 counter-screen; CCRF-Adr cells, JC-1 efflux; hit rate 0.067% among 190,000; inhibition, % at 6.6 µM; ATP-dependent translocase ABCB1 (Homo sapiens), P08183; in the data active means inhibition above about 40%;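 further: 0% = vehicle and 100% = reference inhibitor; higher value means more JC-1 retained so stronger ABCB1 efflux block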
ABCG2 block = ABCG2 efflux pump inhibitors, primary screen, multiplex with ABCB1, IgMXP3 cells, flow cytometry; Broad substrate specificity ATP-binding cassette transporter ABCG2 (Homo sapiens), Q9UNQ0; JC-1 efflux; inhibition, % at 6.6 µM; hit rate 0.1% among 190,000; AID 1325, 2008;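 active means inhibition above 80%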;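 further: 0% = DMSO and 100% = nicardipine control wells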
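Assay system – ABCG2 IgMXP3 and barcoded ABCB1 CCRF-Adr cell mix · Input – 3 million cells/mL in well · Reagent – JC-1 fluorescent substrate · Compound – single test compound dose, 6.6 µM final · Timing – 10 min exposure at 25 °C with rotation, no wash · Detection – flow cytometry of retained JC-1 fluorescence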
ABCB6 inh MLPCN = ABCB6 transporter inhibitors, primary screen, K562-ABCB6 cells, flow cytometry, MLPCN library | fluorescence ratio to DMSO, % at 10 µM | K562-ABCB6 porphyrin accumulation, 1 h; active compounds read low | hit rate 0.19% among 360,000;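 active means fluorescence ratio to DMSO below 75%, the collection mean minus 3 SD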;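 further: signal is porphyrin accumulated inside mitochondria; 100% equals median channel fluorescence of DMSO control wells; lower ratio means ABCB6 inhibition with less porphyrin fluorescence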
HSV augment = enhancers of HSV replication in host cells, fold increase, host cell viability | hit rate 0.005% among 220,000 | HSV replication augmentation in cells | maximum fold increase; in the data active means maximum fold increase above about 1.5; tested in PC3 cells
An asterisk follows results filed as active; i = inactive; . = not tested or not shown.

SMILES	p97 inhibitor	Rad51 HR inh	ABCB1 block	ABCG2 block	ABCB6 inh MLPCN	HSV augment
C=CCN(c1ccccc1Cl)S(=O)(=O)c1cccc(C(=O)OCC(=O)N(C)C2CCS(=O)(=O)C2)c1 (centres undefined)	-3.5	11.9	1.3	5.7	69.0*	i
O=C(NN1C(=O)/C(=C/C=C/c2ccccc2)SC1=S)c1ccncc1	5.6	-20.1	-1.0	-4.3	105.0	i
Nc1nc(SCCO)[nH]c(=O)c1NC(=O)c1ccc(Br)o1	.	.	.	.	102.0	.
COC(=O)CCc1c(C)c(C(=O)c2ccc(F)cc2)c2ccccn12	-1.7	8.2	0.1	3.3	97.0	i
c1ccc2c(c1)C1=NCCN1c1ccccc1-2	.	.	.	.	103.0	.
O=C(NCc1ccc2c(c1)OCO2)c1nn(-c2ccccc2)c(=O)c2ccccc12	4.8	-2.0	1.6	4.3	65.0*	i
C=CCn1c(SCC(=O)Nc2nccs2)nnc1-c1cc2cccc(OC)c2o1	1.0	3.8	0.5	2.6	72.0*	i
CN(C)c1ccc(/C=C2\C(=O)N(c3ccc([N+](=O)[O-])cc3)N=C2N2CCOCC2)cc1	23.3*	.	.	.	.	.
O=C1NC(=S)S/C1=C\c1ccc(SCc2ccco2)o1	52.5*	10.7	0.0	-2.0	104.0	i
CC1(C(=O)NS(=O)(=O)c2ccc(F)cc2F)CCN1C(=O)Cc1cc(F)ccc1F (centres undefined)	.	.	.	.	86.0	.
O=C(NC1CCCCC1)c1cc([N+](=O)[O-])ccc1N1CCCCC1	-2.1	118.2*	1.1	4.4	83.0	i
O=C(N/N=C/c1ccc(-c2ccc(S(=O)(=O)Nc3ncccn3)cc2)o1)c1cc2ccccc2cc1O	14.6*	.	-0.8	-1.7	107.0	.
COCc1cc(C)nc2sc(C(=O)NCCO)c(-n3cccc3)c12	0.3	44.8*	-0.4	2.5	104.0	i
CCCN1CCC(C)(C(=O)Nc2cccc(OC(C)C)c2)C1 (centres undefined)	.	.	.	.	99.0	.
COc1ccc(C2(C)NC(=O)N(CC(=O)N(c3ccccc3)C3CCS(=O)(=O)C3)C2=O)cc1 (centres undefined)	.	.	.	.	103.0	.
COc1ccc(N2CCN(C(=O)c3cn(C)c(=O)c4c3c3ccccc3n4C)CC2)cc1	-0.9	132.4*	0.0	2.6	95.0	i
NC(=O)NC(=O)COC(=O)c1cccc(S(=O)(=O)N2CCCCCC2)c1	4.0	45.9*	.	.	100.0	i
Cc1ccc(C2=NC(=O)/C(=C/c3cc(O)c(O)c(Br)c3)S2)cc1	31.1*	-12.5	-5.1	-9.8	111.0	i
COc1cccc(CNC(=O)[C@@H]2CCCN2C(=O)[C@H]2CCCCN2C(=O)c2c(F)cccc2F)c1	.	.	.	.	93.0	.
Cc1ccc(F)c(S(=O)(=O)NC(=O)C2(C)CCN2C(=O)Cc2ccc(Cl)cc2Cl)c1 (centres undefined)	.	.	.	.	98.0	.
N#C/C(=C\c1coc2ccc(O)cc2c1=O)C(=O)Nc1nc2ccccc2s1	43.2*	i	.	.	167.0	i
CN(C(=O)CSc1nnc(-c2ccncc2)n1-c1ccccc1)C1CCS(=O)(=O)C1 (centres undefined)	2.8	48.4*	.	.	96.0	i
Cc1ccccc1-c1cc2nc(NCc3ccc(N(C)C)cc3)n(C)c(=O)c2s1	.	.	.	.	94.0	.
CN1OC[C@@H]2CN[C@H](c3ccc(-c4cc5ccccc5o4)cc3)C[C@@H]21	.	.	.	.	98.0	.
N#C/C(=C\N1CCN(Cc2ccc3c(c2)OCO3)CC1)c1nc2ccccc2s1	4.2	-160.6	13.3	15.8	214.0	i
SMILES	p97 inhibitor	Rad51 HR inh	ABCB1 block	ABCG2 block	ABCB6 inh MLPCN	HSV augment
Cc1cc2nc3c(nc2cc1C)C1(C(=O)O)CCC3(C)C1(C)C (centres undefined)	3.9	40.3*	0.3	1.0	96.0	i
O=c1c2cc(N3CCOCC3)ccc2[nH]c(=S)n1CCCN1CCN(c2ccccc2F)CC1	0.8	-1.6	53.1*	32.7	.	i
CCNc1nc(NC(C)C)nc(-c2ccncc2)n1	.	.	.	.	99.0	.
CC1(C(=O)Nc2ccc(Cl)cc2)Cc2c(-c3cccc(C(F)(F)F)c3)ccnc2O1 (centres undefined)	.	.	.	.	95.0	.
COc1ccc(C(C)=O)cc1CN1C(=O)C(C)ON=C1c1cccc(C(F)(F)F)c1 (centres undefined)	.	.	.	.	101.0	.
CC(=O)C1=C(C)OC(N)=C(C#N)C1c1cccc2ccccc12 (centres undefined)	14.6*	-21.6	.	.	98.0	i
COc1cc(S(=O)(=O)NCc2ccc3c(c2)OCO3)c(OC)cc1C	.	.	.	.	101.0	.
ClCC1=Nc2cccc3cccc(c23)N1	14.8*	-26.8	.	.	.	i
Cc1cc(=O)n(-c2ccc(O)cc2)[nH]1	21.0*	15.1	-0.9	-2.6	120.0	i
O=C(c1cc2nc(-c3cccs3)cc(C(F)(F)Cl)n2n1)N1CCCc2ccccc21	4.8	4.4	-1.4	-4.7	102.0	i
CCNc1c2c3c(cccc3n(C)c1=O)C(=O)c1ccccc1-2	2.9	i	2.3	4.4	.	.
COc1ccc([C@H]2C[C@@H](O)[C@H](n3cc(C4CC4)nn3)CN2C(=O)C2CCCCC2)cc1	.	.	.	.	102.0	.
CCOc1ccc(OCc2ccc(C(=O)N3CCCC3)o2)cc1	-1.0	3.8	41.4*	6.9	99.0	i
COc1cc(/C=N/N=C2/C(=O)Nc3ccccc32)ccc1O	1.1	.	0.7	16.2	101.0	i
Cc1[nH][nH]c(=O)c1C(c1ccc(-c2ccc(Cl)cc2Cl)o1)c1c(C)[nH][nH]c1=O	20.2*	-5.0	0.2	0.4	.	i
CN(Cc1ccccc1)C(=O)CSc1nc2ccccc2c(=O)n1Cc1ccco1	7.2	-2.2	17.6	52.5	98.0	i
C/C(Cl)=C\Cn1c(NCCc2ccccc2)nc2c1c(=O)n(C)c(=O)n2C	3.5	-2.4	0.0	0.3	92.0	i
C=CCn1c(COc2ccc(F)cc2)nnc1SCC(=O)NC1CCS(=O)(=O)C1 (centres undefined)	.	.	.	.	71.0*	.
COc1ccccc1C(=O)OCCc1ccccc1	.	.	.	.	96.0	.
O=C(O)C1Nc2c(O)cccc2C2C=CCC12 (centres undefined)	22.8*	2.0	-1.4	-16.6	100.0	i
CC(C)(C)n1nnnc1C(c1cc2ccccc2o1)N1CCN(C(=O)OCc2ccccc2)CC1 (centres undefined)	.	.	.	.	97.0	.
COc1ccc(NC(=S)Nc2ccc3nc(C)c(C)nc3c2)cc1	0.8	-0.7	0.1	0.0	90.0	i
CCN(CC(=O)NCCc1ccc(F)cc1)Cc1nc2ccccc2c(=O)[nH]1	1.4	46.4*	.	.	98.0	i
